Like-named read-outs stand apart in the source and are kept apart here.
How the values were obtained:
Format in all cases: cell-based
FPR3 = molecular target: T1, FPR3 (Homo sapiens, UniProt P25089); experiment: Ca2+ flux assay in FPR3-HL60 cells; details: for FPR3-HL60 Efficacy: % of the response induced by 5 nM WKYMVm
T1 sequence (P25089 1-353): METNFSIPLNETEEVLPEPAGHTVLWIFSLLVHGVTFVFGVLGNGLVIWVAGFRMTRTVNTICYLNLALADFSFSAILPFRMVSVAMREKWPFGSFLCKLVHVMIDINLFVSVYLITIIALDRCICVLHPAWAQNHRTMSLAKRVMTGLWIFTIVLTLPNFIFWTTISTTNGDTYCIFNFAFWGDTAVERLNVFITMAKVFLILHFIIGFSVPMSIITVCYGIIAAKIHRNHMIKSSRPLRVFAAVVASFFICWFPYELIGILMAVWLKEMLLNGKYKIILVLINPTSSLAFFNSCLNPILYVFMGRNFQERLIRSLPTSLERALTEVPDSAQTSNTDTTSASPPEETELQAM
Method in brief: (§1)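 FPR1-, FPR2- or FPR3-transfected HL-60 cells grown in RPMI 1640 with 10% heat-inactivated FCS, 10 mM HEPES and G418 (1 mg/mL). Cells loaded with Fluo-4 AM (1.25 µg/mL final) for 30 min at 37 °C in the dark, then 2 × 10^5 cells/well. Fluorescence (ex 485/em 538 nm) read every 5 s for 240 s at room temperature. Peak rise over baseline normalized to 5 nM fMLF (FPR1) or 5 nM WKYMVm (FPR2, FPR3). EC50 from 5–6-point nonlinear fits, three independent experiments.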

[1] = tested on: human polymorphonuclear neutrophils (hPMN); experiment: Ca2+ flux assay in human neutrophils; details: for EC50: Homo sapiens, Polymorphonuclear neutrophil, read-out: hPMN EC50
Method in brief: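 Neutrophils from healthy donors' blood, purified by dextran sedimentation, Histopaque 1077 gradient and hypotonic red-cell lysis (>95% pure, >98% viable). Cells in HBSS− with 10 mM HEPES were loaded with Fluo-4 AM (1.25 µg/mL final) for 30 min at 37 °C, then plated at 2 × 10^5 cells/well. Fluorescence (485/538 nm) read every 5 s for 240 s at room temperature. Peak change normalized to 5 nM fMLF. EC50 from 5–6-point nonlinear regression, three experiments.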

FPR2 = molecular target: T2, FPR2 (Homo sapiens, UniProt P25090); experiment: Ca2+ flux assay in FPR2-HL60 cells; details: for EC50: HL-60 cells transfected with FPR2; for Emax: read-out: FPR2-HL60 Efficacy
T2 sequence (P25090 1-351): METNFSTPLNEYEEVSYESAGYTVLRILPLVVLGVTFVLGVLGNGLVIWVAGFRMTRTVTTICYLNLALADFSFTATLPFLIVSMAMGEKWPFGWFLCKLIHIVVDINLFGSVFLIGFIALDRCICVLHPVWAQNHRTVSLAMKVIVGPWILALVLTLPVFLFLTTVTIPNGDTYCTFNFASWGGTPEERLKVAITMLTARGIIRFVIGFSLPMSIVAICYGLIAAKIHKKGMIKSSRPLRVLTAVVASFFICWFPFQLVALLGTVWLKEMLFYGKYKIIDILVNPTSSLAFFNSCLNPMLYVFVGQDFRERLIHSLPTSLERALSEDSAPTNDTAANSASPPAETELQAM
Method in brief: as §1

mouse Fpr1 = molecular target: T3, mouse Fpr1 (Mus musculus, UniProt P33766); experiment: Ca2+ flux assay in mFpr1-RBL cells; details: for mFpr1-RBL Efficacy: % of the response induced by 5 nM WKYMVm
T3 sequence (P33766 1-364): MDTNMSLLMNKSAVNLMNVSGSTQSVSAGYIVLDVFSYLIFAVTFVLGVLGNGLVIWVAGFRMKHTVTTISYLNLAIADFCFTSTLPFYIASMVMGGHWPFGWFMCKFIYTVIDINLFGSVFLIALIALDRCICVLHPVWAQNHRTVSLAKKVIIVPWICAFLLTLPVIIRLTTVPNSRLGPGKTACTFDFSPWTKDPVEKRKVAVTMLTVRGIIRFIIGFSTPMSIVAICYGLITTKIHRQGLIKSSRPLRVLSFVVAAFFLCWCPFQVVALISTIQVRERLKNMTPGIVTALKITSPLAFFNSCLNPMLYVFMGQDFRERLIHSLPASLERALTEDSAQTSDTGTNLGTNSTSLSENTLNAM
Method in brief: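 RBL-2H3 cells carrying mouse Fpr1 were grown in DMEM with 20% FBS, 10 mM HEPES and G418 (250 µg/ml). Cells were loaded with Fluo-4 AM (1.25 µg/mL final, 30 min, 37 °C, dark) and plated at 2 × 10^5 cells/well. Fluorescence (485/538 nm) was read every 5 s for 240 s at room temperature after compound addition. Maximal rise over baseline normalized to 5 nM WKYMVm. EC50 from 5–6-point nonlinear fits, three experiments.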

FPR1 = molecular target: T4, FPR1 (Homo sapiens, UniProt P21462); experiment: Ca2+ flux assay in FPR1-HL60 cells; details: for Emax: read-out: FPR1-HL60 Efficacy
T4 sequence (P21462 1-350): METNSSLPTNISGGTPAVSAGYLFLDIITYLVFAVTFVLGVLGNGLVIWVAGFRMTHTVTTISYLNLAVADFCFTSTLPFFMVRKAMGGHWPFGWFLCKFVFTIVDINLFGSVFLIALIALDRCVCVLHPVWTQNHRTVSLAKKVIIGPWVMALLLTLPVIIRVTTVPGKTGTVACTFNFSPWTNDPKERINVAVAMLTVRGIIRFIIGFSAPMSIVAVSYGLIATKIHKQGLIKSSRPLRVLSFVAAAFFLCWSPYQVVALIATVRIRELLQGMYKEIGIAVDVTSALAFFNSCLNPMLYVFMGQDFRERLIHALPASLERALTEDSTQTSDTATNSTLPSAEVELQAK
Method in brief: as §1

[2] = tested on: mouse polymorphonuclear neutrophils (mPMN); experiment: Ca2+ flux assay in mouse neutrophils; details: for mPMN Efficacy: % of the response induced by 5 nM WKYMVm; for EC50: read-out: mPMN EC50
Method in brief: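 Neutrophils taken from BALB/c mouse tibia and femur bone marrow. Isolated on a 45/50/55/62/81% Percoll gradient (1600g, 30 min, 10 °C), then Histopaque 1119 to remove red cells, and kept in HBSS−. Ca2+ fluorescence (485/538 nm) monitored every 5 s for 240 s at room temperature after compound addition. Maximal change over baseline normalized to 5 nM WKYMVm. EC50 from 5–6-point nonlinear regression, three independent experiments.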

human neutrophils = experiment: Cell migration; details: Neutrophil, 1 h, read-out: EC50 in migration assay
Method in brief: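 Human neutrophils at 2 × 10^6 cells/mL in HBSS with 2% FBS, placed above a 5.0 µm polycarbonate membrane. Lower wells held test compound, DMSO (negative control) or 1 nM fMLF (positive control). Migration ran 60 min at 37 °C, 5% CO2. Migrated cells counted by ATP luminescence against neutrophil standard curves and expressed as % of spontaneous migration. EC50 from 5–6-point nonlinear fits; mean ± SD, three donors.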

mouse Fpr2 = molecular target: T5, mouse Fpr2 (Mus musculus, UniProt O88536); experiment: Ca2+ flux assay in mFpr2-RBL cells
T5 sequence (O88536 1-351): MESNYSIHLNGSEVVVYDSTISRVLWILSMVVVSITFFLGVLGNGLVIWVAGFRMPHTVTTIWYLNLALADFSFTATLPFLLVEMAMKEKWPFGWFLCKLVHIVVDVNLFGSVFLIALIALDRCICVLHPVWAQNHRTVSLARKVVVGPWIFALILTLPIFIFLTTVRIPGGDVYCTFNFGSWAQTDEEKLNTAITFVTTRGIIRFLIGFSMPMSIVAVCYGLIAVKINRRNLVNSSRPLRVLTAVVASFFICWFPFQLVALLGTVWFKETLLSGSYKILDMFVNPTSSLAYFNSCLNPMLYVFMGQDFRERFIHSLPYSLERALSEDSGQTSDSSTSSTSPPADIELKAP
Method in brief: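 RBL-2H3 cells stably expressing mouse Fpr2, grown in DMEM with 20% FBS, 10 mM HEPES and G418. Fluo-4 AM loaded (1.25 µg/mL final, 30 min, 37 °C, dark) in HBSS− with HEPES, then resuspended in HBSS with HEPES at 2 × 10^5 cells/well. Fluorescence (485/538 nm) read every 5 s for 240 s at room temperature. Peak rise over baseline was taken and EC50 fitted from 5–6-point curves. Mean of three experiments.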

[3] = % of the response induced by 5 nM fMLF
[4] = % of the response induced by 5 nM WKYMVm
[5] = Mus musculus, Polymorphonuclear neutrophil

| Compound | FPR3-HL60 Efficacy (FPR3) [%] | EC50 (FPR3) [nM] | EC50 [1] [nM] | EC50 (human neutrophils) [nM] | Emax (FPR2) [%] | Emax (FPR1) [%] | EC50 (FPR2; FPR2-HL60 EC50, Ca2+ flux) [nM] | EC50 (FPR1) [nM] | EC50 [2, 5] [nM] | mPMN Efficacy [2] [%] | other results |
| --- | --- | --- | --- | --- | --- | --- | --- | --- | --- | --- | --- |
| 1-[(4-Bromophenylcarbamoyl)-methyl]-5-(3-methoxyphenylamino)-1,6-dihydro-3-methyl-6-oxopyridazine-4-carboxylate [Compound 20] | 75 |  |  |  |  |  |  |  |  | 100 | EC50 (FPR3; read-out: FPR3-HL60 EC50, Ca2+ flux, HL-60 cells transfected with FPR3): 17100 ± 4300 nM; hPMN Efficacy [1, 3]: 155%; FPR2-HL60 Efficacy (FPR2; [4]): 115%; EC50 (FPR2; read-out: FPR2-HL60 EC50, Ca2+ flux): 3100 ± 780 nM; mFpr1-RBL Efficacy (mouse Fpr1): 50%; EC50 (mouse Fpr1; read-out: mFpr1-RBL EC50, Ca2+ flux, RBL cells transfected with mouse Fpr1): 4700 ± 1300 nM; FPR1-HL60 Efficacy (FPR1; [3]): 130%; EC50 (FPR1; read-out: FPR1-HL60 EC50, Ca2+ flux, HL-60 cells transfected with FPR1): 600 ± 100 nM; EC50 ([2]; Ca2+ flux, mouse bone marrow neutrophils): 1000 ± 340 nM |
| C=Cc1c(C)nn(CC(=O)Nc2ccc(Br)cc2)c(=O)c1Nc1cccc(OC)c1 [Compound 15, N-(4-Bromophenyl)-2-[5-(3-methoxyphenylamino)-3-methyl-6-oxo-4-vinylpyridazin-1(6H)-yl]acetamide] | 75 | 6000 ± 2100 | 840 ± 180 | 1200 ± 240 | 105 | 120 | 110 ± 14 | 230 ± 70 | 22800 ± 6400 | 30 |  |
| Cc1nn(CC(=O)Nc2ccc(Br)cc2)c(=O)c(N)c1C(=O)C=CN(C)C [Compound 24] |  |  | 9300 ± 2300 |  | 50 | 120 | 5700 ± 2300 | 5100 ± 1700 | 13500 ± 3700 | 50 | EC50 (mouse Fpr2): 9400 ± 2700 nM; mFpr2-RBL Efficacy (mouse Fpr2; [4]): 65%; EC50 (mouse Fpr1): 6700 ± 2100 nM; mFpr1-RBL Efficacy (mouse Fpr1): 55% |
| Cc1nn(CC(=O)Nc2ccc(Br)cc2)c(=O)c(N)c1-c1ccn(C)n1 [Compound 26, 2-[5-Amino-3-methyl-4-(1-methyl-1H-pyrazol-3-yl)-6-oxopyridazin-1(6H)-yl]-N-(4-bromophenyl)acetamide] |  |  | 3500 ± 320 |  | 40 | 75 | 1900 ± 710 | 2900 ± 140 | 5600 ± 2400 | 45 |  |

The next lines start with results.

| FPR3-HL60 Efficacy (FPR3) [%] | EC50 (FPR3) [nM] | EC50 [1] [nM] | EC50 (human neutrophils) [nM] | Emax (FPR2) [%] | Emax (FPR1) [%] | EC50 (FPR2; FPR2-HL60 EC50, Ca2+ flux) [nM] | EC50 (FPR1) [nM] | EC50 [2, 5] [nM] | Compound | mPMN Efficacy [2] [%] | other results |
| --- | --- | --- | --- | --- | --- | --- | --- | --- | --- | --- | --- |
| 150 | 210 ± 44 | 36 ± 7 | 2200 ± 510 | 60 | 185 |  |  |  | COc1cccc(Nc2c(C(C)=O)c(C)nn(CC(=O)Nc3ccc(Br)cc3)c2=O)c1 [Compound 8a, 2-[4-Acetyl-5-(3-methoxyphenylamino)-3-methyl-6-oxopyridazin-1(6H)-yl]-N-(4-bromophenyl)acetamide] |  |  |
|  |  | 5500 ± 1600 |  | 190 | 130 | 780 ± 100 | 2700 ± 800 | 8400 ± 2600 | CCC(=O)c1c(C)nn(CC(=O)Nc2ccc(Br)cc2)c(=O)c1Nc1cccc(OC)c1 [Compound 8b, N-(4-Bromophenyl)-2-[5-(3-methoxyphenylamino)-3-methyl-6-oxo-4-propionylpyridazin-1(6H)-yl]acetamide] | 75 |  |
|  |  | 8000 ± 2600 |  |  | 45 |  | 15600 ± 2600 | 24100 ± 6100 | CCCCC(=O)c1c(C)nn(CC(=O)Nc2ccc(Br)cc2)c(=O)c1Nc1cccc(OC)c1 [Compound 8d, N-(4-Bromophenyl)-2-[5–(3-methoxyphenylamino)-3-methyl-6-oxo-4-pentanoylpyridazin-1(6H)-yl]acetamide] | 105 |  |
|  |  | 1700 ± 400 |  | 60 | 110 | 10500 ± 2100 | 1600 ± 400 | 15900 ± 4900 | COc1cccc(Nc2c(C(=O)C3CCCC3)c(C)nn(CC(=O)Nc3ccc(Br)cc3)c2=O)c1 [Compound 8e, N-(4-Bromophenyl)-2-[4–cyclopentanecarbonyl-5-(3-methoxyphenylamino)-3-methyl-6-oxopyridazin-1(6H)-yl]acetamide] | 120 |  |
| 35 | 460 ± 14 | 340 ± 110 |  | 35 | 185 | 61 ± 22 | 180 ± 4 |  | CCc1c(C)nn(CC(=O)Nc2ccc(Br)cc2)c(=O)c1Nc1cccc(OC)c1 [Compound 13a, N-(4-Bromophenyl)-2-[4-ethyl-5-(3-methoxyphenylamino)-3-methyl-6-oxopyridazin-1(6H)-yl]acetamide] |  |  |
|  |  | 590 ± 210 | 1100 ± 220 | 90 | 130 | 590 ± 180 | 3600 ± 280 |  | COc1cccc(Nc2c(-c3ccn(C)n3)c(C)nn(CC(=O)Nc3ccc(Br)cc3)c2=O)c1 [Compound 27a, N-(4-Bromophenyl)-2-[5-(3-methoxyphenylamino)-3-methyl-4-(1-methyl-1H-pyrazol-3-yl)-6-oxo-6H-pyridazin-1-yl]acetamide] |  |  |
